We go through 6 molecules from ChEMBL document CHEMBL1145984 (J Med Chem, 2003).

pKi: −log10 of the molar value.

The assay concerns the target T1, Aminopeptidase N (Sus scrofa, UniProt P15145).
T1 sequence (P15145 whole entry): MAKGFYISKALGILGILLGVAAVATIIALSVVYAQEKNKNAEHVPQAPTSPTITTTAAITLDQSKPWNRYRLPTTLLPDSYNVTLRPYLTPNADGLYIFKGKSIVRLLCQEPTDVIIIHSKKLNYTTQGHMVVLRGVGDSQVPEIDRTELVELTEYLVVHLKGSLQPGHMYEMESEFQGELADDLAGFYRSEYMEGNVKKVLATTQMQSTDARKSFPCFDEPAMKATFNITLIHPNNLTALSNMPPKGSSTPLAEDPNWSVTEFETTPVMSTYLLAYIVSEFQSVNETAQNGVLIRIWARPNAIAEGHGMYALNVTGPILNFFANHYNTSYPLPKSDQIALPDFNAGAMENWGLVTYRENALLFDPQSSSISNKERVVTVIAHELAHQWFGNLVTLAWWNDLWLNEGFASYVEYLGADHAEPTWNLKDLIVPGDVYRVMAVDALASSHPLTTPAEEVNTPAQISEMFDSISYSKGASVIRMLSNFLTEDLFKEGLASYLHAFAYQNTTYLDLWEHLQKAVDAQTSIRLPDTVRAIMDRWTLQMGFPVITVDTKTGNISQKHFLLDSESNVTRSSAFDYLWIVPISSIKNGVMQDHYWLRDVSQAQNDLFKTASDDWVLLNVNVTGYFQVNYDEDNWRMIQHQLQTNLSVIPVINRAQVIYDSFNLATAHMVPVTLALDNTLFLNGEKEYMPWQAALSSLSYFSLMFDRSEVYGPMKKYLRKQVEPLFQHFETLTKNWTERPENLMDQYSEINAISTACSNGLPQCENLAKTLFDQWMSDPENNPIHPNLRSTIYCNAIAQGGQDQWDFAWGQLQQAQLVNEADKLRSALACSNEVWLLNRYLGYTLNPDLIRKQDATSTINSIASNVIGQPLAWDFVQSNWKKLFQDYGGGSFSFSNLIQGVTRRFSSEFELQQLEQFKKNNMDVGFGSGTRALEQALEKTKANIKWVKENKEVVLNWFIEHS
The experiment in a line: Binding affinity towards aminopeptidase N (APN) from pig kidney. The gist of the method:
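Porcine kidney APN (lyophilized, diluted in 50 mM potassium phosphate pH 7.2; 4 µg/mL final), inhibitor preincubated 60 min at room temperature, inhibitor solutions adjusted to pH 7.5. L-leucine p-nitroanilide 0.05–0.6 mM final starts reaction; A405 followed 10 min at 25 °C. Ki from Lineweaver-Burk plots of initial linear velocities, 3–4 inhibitor concentrations, each measured twice.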
For `CC(C)CC(CP(=O)(O)C(N)CC(C)C)C(=O)O` (stereo in doubt; 27), the pKi – broadly, the Ki on a negative log10 scale, so that one unit is a factor of ten – was 5.99. To `CC(C)CC(N)P(=O)(O)CCC(=O)O` (stereo unspecified) belongs 5.85; to `CC(C)CC(N)P(=O)(O)O` (stereo unspecified), 4.26; to `CC(C)CC(CP(=O)(O)C(N)CCc1ccccc1)C(=O)O` (stereo unspecified), 6.00.

Turning to `NC(CCc1ccccc1)P(=O)(O)CC(Cc1ccc(O)cc1)C(=O)O` (stereo unspecified), the pKi is 7.44. Compared with the last molecule, the pKi is 1.44 log units higher.

Take `NC(CCc1ccccc1)P(=O)(O)CC(Cc1ccccc1)C(=O)O` (stereo unspecified): the pKi is 6.56.
